ChEMBL document CHEMBL1157038, “Synthesis and in vitro microbiological evaluation of an array of biolabile 2-morpholino-N-(4,6-diarylpyrimidin-2-yl)acetamides” (2010)
≈ marks a conversion by molar mass, not a printed value.

Tests used:
Type in all cases: functional
Staphylococcus aureus = test: Antibacterial activity against Staphylococcus aureus after 24 hrs by twofold serial dilution method
In short: (§1)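 Compounds dissolved in DMSO as 1 mg/mL stock. Seeded nutrient broth prepared from 24 h nutrient agar cultures, adjusted by plate count. Final inoculum 10⁵ cfu/mL at pH 7.4. First dilution was 0.4 mL stock in 1.6 mL seeded broth, then serial twofold through six dilutions. Seeded-broth-only tubes served as controls. Incubated at 37 °C; MIC read visually at 24 h.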

Vibrio cholerae = test: Antibacterial activity against Vibrio cholerae after 24 hrs by twofold serial dilution method
Escherichia coli = test: Antibacterial activity against Escherichia coli after 24 hrs by twofold serial dilution method; in short: as §1
Klebsiella pneumoniae = test: Antibacterial activity against Klebsiella pneumoniae after 24 hrs by twofold serial dilution method; in short: as §1
Pseudomonas = test: Antibacterial activity against Pseudomonas after 24 hrs by twofold serial dilution method; in short: as §1
Aspergillus flavus = test: Antifungal activity against Aspergillus flavus after 1 to 7 days by twofold serial dilution method
In short: (§2)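 Test compounds were made as 1 mg/mL DMSO stocks. Spores from 1–7 day Sabouraud agar slants were suspended in Sabouraud dextrose broth at pH 5.6. Final inoculum 1.1–1.5×10² cfu/mL. First dilution was 0.4 mL stock plus 1.6 mL seeded broth, followed by six twofold serial dilutions. Controls held seeded broth only. Incubated at 28 °C; MIC read visually after 72–96 h.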

Mucor = test: Antifungal activity against Mucor after 1 to 7 days by twofold serial dilution method; in short: as §2
Rhizopus = test: Antifungal activity against Rhizopus after 1 to 7 days by twofold serial dilution method; in short: as §2
Nannizzia gypsea = test: Antifungal activity against Microsporum gypseum after 1 to 7 days by twofold serial dilution method; in short: as §2

## Cc1ccc(-c2cc(-c3ccc(F)cc3)nc(NC(=O)CN3CCOCC3)n2)cc1
Staphylococcus aureus
  MIC: 12.5 µg/mL (≈ 30.8 µM)
Vibrio cholerae
  MIC: 12.5 µg/mL (≈ 30.8 µM)
Escherichia coli
  MIC: 50 µg/mL (≈ 123 µM)
Klebsiella pneumoniae
  MIC: 50 µg/mL (≈ 123 µM)
Pseudomonas
  MIC: 100 µg/mL (≈ 246 µM)
Aspergillus flavus
  MIC: 200 µg/mL (≈ 492 µM)
Mucor
  MIC: 100 µg/mL (≈ 246 µM)
Rhizopus
  MIC: 50 µg/mL (≈ 123 µM)
Nannizzia gypsea
  MIC: 12.5 µg/mL (≈ 30.8 µM)

## O=C(CN1CCOCC1)Nc1nc(-c2ccc(F)cc2)cc(-c2ccc(F)cc2)n1
Staphylococcus aureus
  MIC: 100 µg/mL (≈ 244 µM)
Vibrio cholerae
  MIC: 50 µg/mL (≈ 122 µM)
Escherichia coli
  MIC: 6.25 µg/mL (≈ 15.2 µM)
Klebsiella pneumoniae
  MIC: 50 µg/mL (≈ 122 µM)
Pseudomonas
  MIC: 6.25 µg/mL (≈ 15.2 µM)
Aspergillus flavus
  MIC: 12.5 µg/mL (≈ 30.5 µM)
Mucor
  MIC: 6.25 µg/mL (≈ 15.2 µM)
Rhizopus
  MIC: 6.25 µg/mL (≈ 15.2 µM)
Nannizzia gypsea
  MIC: 100 µg/mL (≈ 244 µM)

## COc1ccc(-c2cc(-c3ccc(F)cc3)nc(NC(=O)CN3CCOCC3)n2)cc1
Staphylococcus aureus
  MIC: 200 µg/mL (≈ 473 µM)
Vibrio cholerae
  MIC: 100 µg/mL (≈ 237 µM)
Escherichia coli
  MIC: 50 µg/mL (≈ 118 µM)
Klebsiella pneumoniae
  MIC: 100 µg/mL (≈ 237 µM)
Pseudomonas
  MIC: 6.25 µg/mL (≈ 14.8 µM)
Aspergillus flavus
  MIC: 6.25 µg/mL (≈ 14.8 µM)
Mucor
  MIC: 6.25 µg/mL (≈ 14.8 µM)
Rhizopus
  MIC: 200 µg/mL (≈ 473 µM)
Nannizzia gypsea
  MIC: 100 µg/mL (≈ 237 µM)

## COc1ccc(-c2cc(-c3ccc(C)cc3)nc(NC(=O)CN3CCOCC3)n2)cc1
Staphylococcus aureus
  MIC: 100 µg/mL (≈ 239 µM)
Vibrio cholerae
  MIC: 12.5 µg/mL (≈ 29.9 µM)
Escherichia coli
  MIC: 200 µg/mL (≈ 478 µM)
Klebsiella pneumoniae
  MIC: 50 µg/mL (≈ 119 µM)
Pseudomonas
  MIC: 50 µg/mL (≈ 119 µM)
Aspergillus flavus
  MIC: 100 µg/mL (≈ 239 µM)
Mucor
  MIC: 50 µg/mL (≈ 119 µM)
Rhizopus
  MIC: 12.5 µg/mL (≈ 29.9 µM)
Nannizzia gypsea
  MIC: 50 µg/mL (≈ 119 µM)

## O=C(O)c1cn(C2CC2)c2cc(N3CCNCC3)c(F)cc2c1=O [CIPROFLOXACIN]
Vibrio cholerae
  MIC: 50 µg/mL (≈ 151 µM)
Escherichia coli
  MIC: 25 µg/mL (≈ 75.4 µM)
Pseudomonas
  MIC: 25 µg/mL (≈ 75.4 µM)

## Cc1ccc(-c2cc(-c3ccccc3)nc(NC(=O)CN3CCOCC3)n2)cc1
Staphylococcus aureus
  MIC: 50 µg/mL (≈ 129 µM)
Vibrio cholerae
  MIC: 100 µg/mL (≈ 257 µM)
Escherichia coli
  MIC: 50 µg/mL (≈ 129 µM)
Klebsiella pneumoniae
  MIC: 100 µg/mL (≈ 257 µM)
Pseudomonas
  MIC: 50 µg/mL (≈ 129 µM)
Aspergillus flavus
  MIC: 100 µg/mL (≈ 257 µM)
Mucor
  MIC: 50 µg/mL (≈ 129 µM)
Rhizopus
  MIC: 50 µg/mL (≈ 129 µM)
Nannizzia gypsea
  MIC: 50 µg/mL (≈ 129 µM)

## O=C(CN1CCOCC1)Nc1nc(-c2ccccc2)cc(-c2ccc(F)cc2)n1
Staphylococcus aureus
  MIC: 200 µg/mL (≈ 510 µM)
Vibrio cholerae
  MIC: 50 µg/mL (≈ 127 µM)
Escherichia coli
  MIC: 50 µg/mL (≈ 127 µM)
Klebsiella pneumoniae
  MIC: 6.25 µg/mL (≈ 15.9 µM)
Pseudomonas
  MIC: 100 µg/mL (≈ 255 µM)
Aspergillus flavus
  MIC: 6.25 µg/mL (≈ 15.9 µM)
Mucor
  MIC: 50 µg/mL (≈ 127 µM)
Rhizopus
  MIC: 100 µg/mL (≈ 255 µM)
Nannizzia gypsea
  MIC: 200 µg/mL (≈ 510 µM)

## COc1ccc(-c2cc(-c3ccccc3)nc(NC(=O)CN3CCOCC3)n2)cc1
Staphylococcus aureus
  MIC: 50 µg/mL (≈ 124 µM)
Vibrio cholerae
  MIC: 100 µg/mL (≈ 247 µM)
Escherichia coli
  MIC: 200 µg/mL (≈ 494 µM)
Klebsiella pneumoniae
  MIC: 100 µg/mL (≈ 247 µM)
Pseudomonas
  MIC: 50 µg/mL (≈ 124 µM)
Aspergillus flavus
  MIC: 100 µg/mL (≈ 247 µM)
Mucor
  MIC: 200 µg/mL (≈ 494 µM)
Rhizopus
  MIC: 100 µg/mL (≈ 247 µM)
Nannizzia gypsea
  MIC: 100 µg/mL (≈ 247 µM)

## O=C(CN1CCOCC1)Nc1nc(-c2ccccc2)cc(-c2ccccc2)n1
Staphylococcus aureus
  MIC: 200 µg/mL (≈ 534 µM)
Vibrio cholerae
  MIC: 200 µg/mL (≈ 534 µM)
Escherichia coli
  MIC: 200 µg/mL (≈ 534 µM)
Klebsiella pneumoniae
  MIC: 50 µg/mL (≈ 134 µM)
Pseudomonas
  MIC: 100 µg/mL (≈ 267 µM)
Aspergillus flavus
  MIC: 200 µg/mL (≈ 534 µM)
Mucor
  MIC: 100 µg/mL (≈ 267 µM)
Rhizopus
  MIC: 100 µg/mL (≈ 267 µM)
Nannizzia gypsea
  MIC: 200 µg/mL (≈ 534 µM)

## OC(Cn1cncn1)(Cn1cncn1)c1ccc(F)cc1F [FLUCONAZOLE]
Aspergillus flavus
  MIC: 50 µg/mL (≈ 163 µM)
Mucor
  MIC: 25 µg/mL (≈ 81.6 µM)
Rhizopus
  MIC: 25 µg/mL (≈ 81.6 µM)
Nannizzia gypsea
  MIC: 25 µg/mL (≈ 81.6 µM)
